Reference: ChEMBL document CHEMBL1125363, “Novel piperidine sigma receptor ligands as potential antipsychotic drugs” (J Med Chem, 1992)
pIC50, pKi: −log10 of the molar value.

Key:
[1] = target: Serotonin 2 (5-HT2) receptor (Mus musculus, UniProt Q02152+P34968+P35363); assay: In vitro binding affinity for serotonin 5-hydroxytryptamine (5-HT) 2 receptors; assay type: protein assay
[2] = target: D(2) dopamine receptor (Mus musculus, UniProt P61168); assay: In vitro binding affinity towards dopamine receptor D2
[3] = organism: Mus musculus; assay: Oral potency tested by using anti-mescaline test; assay type: functional
Procedure, shortened: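 Mice; mescaline was given to evoke hallucinogen-type behaviour, and the test compound was dosed orally to antagonise it. Potency is the ED50 in mg/kg po. Some ED50s are the average of three measurements.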

[4] = target: Sigma non-opioid intracellular receptor 1 (Mus musculus, UniProt O55242); assay: In vitro binding affinity for the mouse sigma opioid receptor
[5] = organism: Mus musculus; assay: Potency was tested using Anti mescaline test(Intra peritoneal); assay type: functional
Procedure, shortened: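 Mouse mescaline-antagonism test with the test compound given intraperitoneally. Read-out is the ED50 in mg/kg ip.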

[6] = organism: Rattus norvegicus; assay: Oral potency tested using 5HTP induced head twitch test; assay type: functional
[7] = organism: Mus musculus; assay: Oral potency tested using apomorphine induced climbing test; assay type: functional
[8] = Oral potency by using Anti aggression test; assay type: functional
Procedure, shortened: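 Mice were held in prolonged isolation, then exposed to intruders. The aggressive response was scored after oral dosing of the test compound. Potency is the ED50 in mg/kg po.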

[9] = organism: Mus musculus; assay: Oral potency by using Anti aggression test

Sequence of Sigma non-opioid intracellular receptor 1 (O55242 whole entry): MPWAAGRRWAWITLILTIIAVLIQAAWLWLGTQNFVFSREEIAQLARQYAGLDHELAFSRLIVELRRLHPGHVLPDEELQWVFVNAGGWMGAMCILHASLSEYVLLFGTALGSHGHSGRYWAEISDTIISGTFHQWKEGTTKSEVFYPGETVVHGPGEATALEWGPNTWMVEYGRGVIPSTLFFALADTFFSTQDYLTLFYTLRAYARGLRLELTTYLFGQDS
Sequence of D(2) dopamine receptor (P61168 whole entry): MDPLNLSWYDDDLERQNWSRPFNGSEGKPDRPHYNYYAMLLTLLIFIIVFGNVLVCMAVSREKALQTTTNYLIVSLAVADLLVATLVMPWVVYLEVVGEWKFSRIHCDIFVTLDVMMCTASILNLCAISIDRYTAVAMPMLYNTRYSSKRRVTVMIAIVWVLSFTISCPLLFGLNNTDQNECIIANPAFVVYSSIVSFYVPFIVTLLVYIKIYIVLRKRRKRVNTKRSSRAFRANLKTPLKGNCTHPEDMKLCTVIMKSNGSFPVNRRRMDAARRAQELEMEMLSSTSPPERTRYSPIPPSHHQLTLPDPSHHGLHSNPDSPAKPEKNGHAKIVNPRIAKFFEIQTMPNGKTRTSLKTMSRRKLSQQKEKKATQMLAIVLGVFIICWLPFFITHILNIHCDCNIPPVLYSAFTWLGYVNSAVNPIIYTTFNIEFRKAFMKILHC

Row | Compound | Ki [1] [nM] | pIC50 [2] | pKi [4] | ED50 [3] [mg/kg] | ED50 [5] [mg/kg] | ED50 [6] [mg/kg] | ED50 [7] [mg/kg] | ED50 [8] [mg/kg] | ED50 [9] [mg/kg]
1 | O=C(CC1CCN(CCc2ccccc2)CC1)c1ccc(F)cc1 | 8 | 7.38 | 8.10 | 4.1 |  |  |  |  | 
2 | Fc1ccc(COCC2CCN(Cc3ccncc3)CC2)cc1.O=C(O)/C=C/C(=O)O |  | < 5.00 | 8.70 |  | < 10 |  |  |  | 
3 | O.O=C(CC1CCN(CCc2c[nH]c3ccccc23)CC1)c1ccc(F)cc1 | 3.6 | 8.15 | 7.59 | < 10 |  |  |  |  | 
4 | COc1ccc(COCC2CCN(Cc3ccccc3)CC2)cc1.O=C(O)/C=C\C(=O)O | 287 | 4.59 | 8.46 | > 30 |  |  |  |  | 
5 | Fc1ccc(COCC2CCN(Cc3ccccc3)CC2)cc1.O=C(O)/C=C\C(=O)O | 272 | 5.41 | 8.70 | 14 |  |  |  |  | 
6 | O=C(O)/C=C\C(=O)O.c1ccc(CCCOC2CCN(Cc3ccccc3)CC2)cc1 |  | 5.09 | 8.70 |  | < 10 |  |  |  | 
7 | O=C(CC1CCN(Cc2ccc(F)cc2)CC1)c1ccc(F)cc1 | 26 | 6.22 | 8.52 | 4.5 |  | < 10 | < 10 | 4.5 | 
8 | O.O=C(O)/C=C\C(=O)O.c1ccc(CN2CCC(COCc3ccc(-c4ccccc4)cc3)CC2)cc1 | 47 | 5.73 | 7.70 |  | 10 |  |  |  | 
9 | O.O=C(O)/C=C\C(=O)O.c1ccc(CN2CCC(COc3cccnc3)CC2)cc1 | > 10000 | < 5.00 | 8.30 | > 30 |  |  |  |  | 
10 | O.OC(CC1CCN(Cc2ccccc2)CC1)c1cccs1 (stereo unspecified) | 446 | 5.43 | 8.30 | > 30 |  |  |  |  | 
11 | O.O=C(Cc1ccc(F)cc1)C1CCN(Cc2ccncc2)CC1.O=C(O)/C=C\C(=O)O | 1705 | < 5.00 | 8.15 | 10 |  | 28 |  | 38 | 
12 | O=C(O)/C=C\C(=O)O.c1ccc(CCCOCC2CCN(Cc3ccccc3)CC2)cc1 | 260 | 6.08 | 8.49 |  | < 10 |  |  |  | 
13 | O=C(O)/C=C\C(=O)O.c1ccc(CN2CCC(COC3CC3)CC2)cc1 | > 10000 | < 5.00 | 8.70 | > 30 |  |  |  |  | 
14 | Fc1ccc(OCC2CCN(CCC3CC3)CC2)cc1.O=C(O)/C=C/C(=O)O |  | 6.37 | 8.52 | 3.1 |  | < 10 |  | 4.5 | 
15 | COc1ccc(C(O)CC2CCN(Cc3ccccc3)CC2)cc1.Cl (stereo unspecified) | 187 | < 5.00 | 7.70 | > 30 |  |  |  |  | 
16 | CC(C)(C)c1ccc(COCCC2CCN(Cc3ccccc3)CC2)cc1.Cl | 939 | 5.17 | 8.35 |  | > 10 |  |  |  | 
17 | Cl.Fc1ccc(COCC2CCN(Cc3ccc(Cl)cc3)CC2)cc1 | 281 |  | 8.70 |  | < 10 |  |  |  | 
18 | Cl.Fc1c(F)c(F)c(OCC2CCN(CC3CC3)CC2)c(F)c1F | 3356 | 5.25 | 8.00 | 26.2 |  |  |  |  | 

Row | Compound | Ki [1] [nM] | pIC50 [2] | pKi [4] | ED50 [3] [mg/kg] | ED50 [5] [mg/kg] | ED50 [6] [mg/kg] | ED50 [7] [mg/kg] | ED50 [8] [mg/kg] | ED50 [9] [mg/kg]
19 | Cl.c1ccc(CCCCCOCC2CCN(Cc3ccccc3)CC2)cc1 | 186 | 5.73 | 7.59 |  | > 10 |  |  |  | 
20 | Cl.c1ccc(CN2CCC(COc3ccc4ccccc4n3)CC2)cc1 | 311 | 5.20 | 8.25 |  | < 10 |  |  |  | 
21 | Cl.O.O=C(CC1CCN(CC2CC2)CC1)c1ccc(C(F)(F)F)cc1 | 278 | < 5.00 | 7.35 | 6.6 |  |  | > 30 |  | > 30
22 | Cl.c1ccc(COCC2CCN(Cc3ccccc3)CC2)cc1 | > 1000 | < 5.00 | 8.40 |  | > 10 |  |  |  | 
23 | Br.O=C(CC1CCN(CC2CC2)CC1)c1ccc(Cl)cc1 | 495 | 5.70 | 8.10 | 0.46 |  | 30 | > 30 |  | 14
24 | Br.O=C(CC1CCN(CCC2CC2)CC1)c1ccc(F)cc1 | 12 | 6.66 | 7.96 | < 10 |  |  |  |  | 
25 | Cl.c1ccc(CN2CCC(COC3CCCCC3)CC2)cc1 | 1363 | < 5.00 | 8.70 |  | < 10 |  |  |  | 
26 | Cl.O.OC(Cc1ccc(F)cc1)C1CCN(Cc2ccccc2)CC1 (stereo unspecified) | 360 | 6.10 | 8.52 | 5 |  |  | > 30 | > 30 | 
27 | Cl.Fc1ccc(COCC2CCN(Cc3cccc4ccccc34)CC2)cc1 | 25 | 6.66 | 7.66 | 12 |  |  |  |  | 
28 | COC(=O)c1ccc(COCC2CCN(Cc3ccccc3)CC2)cc1.Cl.O | > 10000 | 6.01 | 7.82 | > 30 |  |  |  |  | 
29 | Cl.Fc1ccc(COCC2CCN(Cc3ccc(-c4ccccc4)cc3)CC2)cc1 | > 1000 | 6.09 | 7.85 |  | > 10 |  |  |  | 
30 | Cl.c1ccc(CCCCOCC2CCN(Cc3ccccc3)CC2)cc1 | 224 | 5.36 | 8.70 |  | > 10 |  |  |  | 
31 | CCCCCN1CCC(COCc2ccc(F)cc2)CC1.Cl |  | 5.88 | 8.05 |  | < 10 |  |  |  | 
32 | Cl.OC(CC1CCN(Cc2ccccc2)CC1)c1ccc(F)cc1 (stereo unspecified) | 323 | 5.25 | 8.10 | 5 |  | 6.8 | > 30 | 32 | 
33 | Cl.Fc1ccc(OCC2CCN(CCc3ccc(Cl)cc3)CC2)cc1 | 26 | 6.43 | 8.30 | 1.7 |  | > 10 |  | 10 | 
34 | OC(CCCN1CCN(c2ncc(F)cn2)CC1)c1ccc(F)cc1 (stereo unspecified) [BMY-14802] | 410 | 5.61 | 6.76 | 6 |  | 2.3 | > 90 |  | 45
35 | C[C@@H]1CN(CCCn2c3ccccc3c3ccccc32)C[C@H](C)N1 [RIMCAZOLE] | 2842 |  | 6.09 | 22 |  |  | > 90 |  | 48

More lines, main results first:

Row | Ki [1] [nM] | pIC50 [2] | pKi [4] | Compound | ED50 [3] [mg/kg] | ED50 [5] [mg/kg] | ED50 [6] [mg/kg] | ED50 [7] [mg/kg] | ED50 [8] [mg/kg] | ED50 [9] [mg/kg]
36 | 215 | < 5.00 | 7.89 | O.O=[N+]([O-])c1ccc(OCC2CCN(CC3CC3)CC2)cc1 | 0.85 |  | > 10 | > 30 | 1.4 | 
37 | 1135 | < 5.00 | 7.28 | CS(=O)(=O)c1ccc(OCC2CCN(CC3CC3)CC2)cc1 | > 30 |  |  |  |  | 
38 | > 100 | < 5.00 | 7.46 | O.OCc1ccc(OCC2CCN(CC3CC3)CC2)cc1 | > 30 |  |  |  |  | 
39 | 396 | < 5.00 | 7.08 | Fc1ccc(-c2ccc(OCC3CCN(CC4CC4)CC3)cc2)cc1 | < 30 |  |  |  |  | 
40 | > 100 | 5.53 | 8.30 | O.c1ccc2cc(OCC3CCN(CC4CC4)CC3)ccc2c1 |  | > 10 |  |  |  | 
41 | > 10000 | < 5.00 | 7.92 | O.c1ccc(-c2ccc(OCC3CCN(CC4CC4)CC3)cc2)cc1 | 7.5 |  | > 30 | > 30 | 30 | 
42 | 9 | 6.42 | 8.70 | Fc1ccc(OCC2CCN(CC3CC3)CC2)cc1 | 2.9 |  | 10 | > 30 | 12 | 
43 | 112 | 5.63 | 7.47 | c1cc2cc(OCC3CCN(CC4CC4)CC3)ccc2[nH]1 | < 30 |  |  |  |  | 
44 | 1158 | 5.14 | 8.30 | CN(C)c1cccc(OCC2CCN(CC3CC3)CC2)c1.O |  | < 10 |  |  |  | 
45 | 118 | 5.36 | 7.29 | Fc1ccc(OCC2CCN(Cc3ccc4ccccc4c3)CC2)cc1 | 1.7 |  |  |  |  | 
46 | 2818 | < 5.00 | 8.00 | N#Cc1ccc(OCC2CCN(CC3CC3)CC2)cc1 | 1.7 |  | 29 |  | 2.6 | 
47 | 40 | < 5.00 | 8.40 | Cl.Clc1ccc(OCC2CCN(CC3CC3)CC2)cc1 | 4.4 |  | 27 | > 30 | 26 | 
48 | 28 | 6.06 | 8.70 | Cl.Fc1ccc(OCC2CCN(Cc3ccccc3)CC2)cc1.O | 4 |  |  | > 30 | 8.2 | 
49 | 137 | 5.38 | 8.08 | Cl.Clc1ccc(OCC2CCN(Cc3ccccc3)CC2)cc1 | 8 |  | > 10 |  | 10 | 
50 | 251 | 6.52 |  | Cl.Fc1ccc(COCC2CCN(Cc3ccc4ccccc4c3)CC2)cc1 |  | > 10 |  |  |  | 
51 | 1883 | 5.74 | 7.26 | Br.COc1ccc(C(=O)CC2CCN(CC3CC3)CC2)cc1 |  | > 10 |  |  |  | 
52 | 547 | 5.76 | 7.29 | Br.O=C(CC1CCN(CC2CC2)CC1)c1ccc(-c2ccccc2)cc1 | 4.7 |  | 10 | > 30 |  | 8.4
